# Source: PubChem BioAssay (several laboratories)
# PfG6PD inh: PfG6PD enzyme inhibitors, primary screen, biochemical, fluorescence intensity, uHTS; inhibition, % at 20 µM; glucose-6-phosphate dehydrogenase-6-phosphogluconolactonase (Plasmodium falciparum 3D7); PfGluPho enzyme, NADPH resazurin-diaphorase fluorescence; actives 0.78% (n = 350,000);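 active = inhibition reaching at least a set limit at 20 µM in the primary screen, cut at about 59% in these data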;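 also: 0% = DMSO wells with substrate and 100% = DMSO wells lacking glucose-6-phosphate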
# TbHK1 inh: Trypanosoma brucei hexokinase 1 inhibitors, primary screen, biochemical, G6PDH-coupled NADH absorbance, MLSCN library; hexokinase 1 [Trypanosoma brucei]; recombinant TbHK1, G6PDH-coupled NADH A340; inhibition, % at 10 µM; actives 0.11% (n = 220,000); AID 1430, 2008;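 active = inhibition of 50% or more in the single-dose primary screen; inactive = inhibition below 50%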
# G6PDH counter: L. mesenteroides G6PDH inhibitors, counter-screen for G6PDH-coupled screening assays, biochemical, Leuconostoc mesenteroides enzyme. actives 0.12% (n = 200,000). inhibition, % at 5 µM. Purified L. mesenteroides G6PDH, diaphorase/resazurin coupled fluorescence, 45 min; in the data active = inhibition above about 50%
# Diaph inh CS: diaphorase inhibitors and chemical oxidizers, primary screen, counter-screen for diaphorase-coupled primary assays, biochemical, uHTS, resorufin fluorescence. diaphorase resazurin-to-resorufin fluorescence, NADH, 16 min; bacterial (C. kluyveri) enzyme, not human. inhibition, % at 20 µM. actives 0.69% (n = 190,000). AID 1217, 2008;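 active = primary screen inhibition at 20 µM above a set limit, cut at about 50% in these data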;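 also: plate controls were DMSO with full reaction for no effect and wells lacking NADH for full effect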
#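 controls = No-NADH positive control and DMSO neutral control | system = Clostridium kluyveri diaphorase enzyme | timing = reaction incubation of 16 min at room temperature | signal = resorufin fluorescence 544/590 nm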
# HKDC1 inhibitor: HKDC1 hexokinase inhibitors, primary screen, biochemical, fluorescence, uHTS. AID 493160, 2011. recombinant HKDC1, G6PDH/diaphorase resazurin coupled fluorescence. Q2TB90. actives 0.16% (n = 340,000). inhibition, % at 20 µM;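 active = inhibition above about 35% when tested at 20 µM, limit read from the data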;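 also: plate controls were DMSO wells with enzyme for no effect and DMSO wells lacking enzyme for full effect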
# Target sequence (Q2TB90 whole entry, looked up): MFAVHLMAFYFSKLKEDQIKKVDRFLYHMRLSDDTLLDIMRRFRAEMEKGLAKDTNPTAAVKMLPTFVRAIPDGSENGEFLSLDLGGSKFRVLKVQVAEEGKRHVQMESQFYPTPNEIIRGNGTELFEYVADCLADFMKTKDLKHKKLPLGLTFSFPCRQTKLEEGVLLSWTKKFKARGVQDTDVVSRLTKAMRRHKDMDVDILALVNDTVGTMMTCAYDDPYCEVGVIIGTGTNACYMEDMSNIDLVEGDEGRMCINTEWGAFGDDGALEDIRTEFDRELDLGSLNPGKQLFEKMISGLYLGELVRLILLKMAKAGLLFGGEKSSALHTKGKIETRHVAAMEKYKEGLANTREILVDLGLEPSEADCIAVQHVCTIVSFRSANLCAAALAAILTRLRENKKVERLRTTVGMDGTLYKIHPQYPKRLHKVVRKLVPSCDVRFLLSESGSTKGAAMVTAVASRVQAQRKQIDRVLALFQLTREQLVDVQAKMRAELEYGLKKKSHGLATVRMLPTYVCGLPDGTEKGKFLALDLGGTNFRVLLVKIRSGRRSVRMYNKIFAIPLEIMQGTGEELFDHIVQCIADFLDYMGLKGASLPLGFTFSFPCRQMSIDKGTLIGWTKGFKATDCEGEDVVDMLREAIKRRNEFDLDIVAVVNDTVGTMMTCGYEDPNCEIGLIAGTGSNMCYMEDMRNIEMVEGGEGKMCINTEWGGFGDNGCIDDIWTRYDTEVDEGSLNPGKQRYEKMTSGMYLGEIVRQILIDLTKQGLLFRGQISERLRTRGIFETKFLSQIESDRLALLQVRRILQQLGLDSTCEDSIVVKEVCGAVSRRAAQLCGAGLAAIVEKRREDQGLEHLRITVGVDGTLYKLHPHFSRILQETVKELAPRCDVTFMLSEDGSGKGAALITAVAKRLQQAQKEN
#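 Assay system – recombinant HKDC1 (HK5) hexokinase enzyme, produced in-house · Input – HKDC1 at 5 µg/mL · Reagent – glucose plus 1 mM ATP as hexokinase substrates · Timing – 90 min reaction incubation at room temperature, dark · Measured by – G6PDH/diaphorase-coupled fluorescence, 1 mM NADP, 100 µM resazurin, 525/613 nm · Benchmarks – DMSO-enzyme wells negative, buffer-substituted wells positive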
# Diaphorase act: compounds boosting diaphorase resazurin reduction – biochemical, uHTS, resorufin fluorescence, counter-screen for diaphorase-coupled primary assays, primary screen; Diaphorase/resazurin coupled assay, 16 min; stronger effect = higher value; 1 = vehicle wells, 0 = NADH-free wells; activation factor at 20 µM; actives 0.005% (n = 190,000); AID 1229, 2008;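 active = diaphorase activity raised at least twofold by the compound at 20 µM; inactive = activation factor below 2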
#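 Assay system: Purified diaphorase enzyme from Clostridium kluyveri | Amount: Enzyme 0.07 U/mL final | Dosing: Compound 20 µM once, DMSO 1% | Timing: 16 min reaction at room temperature | Detection: Fluorescence, excitation 544 nm and emission 590 nm | Evaluation: Higher resorufin formation from activation or reduction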
# * hit, by the source's call; nt = no result given. The list is not random: actives were taken first. Their share in the collection is about 1.3%.
SMILES,PfG6PD inh,TbHK1 inh,G6PDH counter,Diaph inh CS,HKDC1 inhibitor,Diaphorase act
O=c1[nH]c2c(oc3ccccc32)c(=O)n1Cc1ccccc1,-7.6,nt,nt,nt,-8.5,nt
O=c1ccc2cc(O)c(O)cc2o1,-22.9,-8.2,45.4,61.3*,-1.1,0.4
CCn1cc(CNC(=O)c2cc(-c3cc(OC)ccc3OC)nc3ccccc23)c(C)n1,-9.1,23.1,-8.5,22.3,-6.5,0.8
O=C(O)c1cccc(-c2ccc(/C=N/Nc3ccc([N+](=O)[O-])cc3)o2)c1,41.8,-31.3,nt,nt,5.5,nt
CS(=O)(=O)Nc1cccc(S(=O)(=O)N2CCN(C(=O)c3ccccc3)CC2)c1,-7.0,-11.0,nt,nt,-8.6,nt
O=c1ccsc2ccccc12,6.9,nt,nt,nt,-4.2,nt
CCOc1ccc(-c2nnc3ccc(SC(C)C)nn23)cc1,34.6,0.4,14.9,60.1*,26.0,0.4
O=c1ccc2ccc(O)cc2o1,4.0,nt,nt,nt,0.6,nt
CCOc1ccc(CCNC(=O)CCS(=O)(=O)c2ccc(Cl)cc2)cc1OCC,27.1,nt,nt,nt,-3.6,nt
CCC1(CC)C(=O)C2=C3C1[C@H](C(=O)OC)CC(C(=O)OC)C[C@H]3[C@H]1C(=O)N(c3ccccc3)C(=O)[C@H]1[C@H]2C (stereo not given in full),-14.0,nt,nt,nt,1.6,nt
CC(C)COc1cccc(C(=O)NC(=S)NCc2cccnc2)c1,3.9,0.7,-11.3,50.8*,-4.2,0.5
Oc1c(CNc2ccccc2)cc(COCc2ccccc2)c2cccnc12,-24.4,nt,nt,nt,-38.6,nt
COc1cc2c(c3oc(-c4ccccc4)cc(=O)c13)C=CC(C)(C)O2,32.8,-12.2,23.1,81.8*,18.8,0.2
CN(C)c1ccc(/C=N/n2c(-c3cccnc3)n[nH]c2=S)cc1,38.3,-23.3,7.2,72.1*,-8.7,0.3
Cc1ccccc1-n1c(=O)c2ccccc2n2cnnc12,5.6,-3.1,0.0,16.1,-2.5,0.8
O=S(=O)(Nc1ccccc1-c1ccccc1)c1ccccc1,58.6,nt,nt,nt,2.6,nt
COc1ccc(N2CCC(CNC(=O)Nc3cccc(OC)c3)C2)cc1 (stereo not given),23.8,-9.3,2.0,56.8*,-5.6,0.4
N#Cc1c(N)nc2c3c(sc(=N)c2c1N)NC(=O)CC3c1c(F)cccc1Cl (stereo not given),4.9,-4.3,-1.7,52.8*,1.1,0.5
CCN(C(=O)c1cc2cc3ccc(C)cc3nc2o1)c1ccc(OC)cc1,14.0,-28.5,-44.8,60.2*,28.4,0.4
Nc1nc(=S)[nH]c2c1C1(CCCC1)Cc1ccccc1-2,11.6,-10.6,2.4,27.0,10.1,0.7
COc1ccccc1/C=C/C=N/n1c(-c2cc(C)[nH]n2)n[nH]c1=S,16.6,-4.0,6.3,50.2*,-2.6,0.5
CC(=O)N/N=C/c1c(C)[nH]n(-c2ccccc2)c1=O,-16.0,-9.9,18.4,55.8*,-11.1,0.4
CCOP(=O)(OCC)c1nc(/C=C/c2ccccc2)oc1NCc1ccc(OC)cc1,8.3,-32.6,7.9,51.9*,12.3,0.5
Cc1sc(NC(=O)c2sc3nc4c(C)cccc4cc3c2N)c(C#N)c1C,41.1,-8.9,11.7,59.1*,6.3,0.4
CCCN1CCN(C(=O)C(NC(=O)c2ccco2)C(C)C)CC1 (stereo not given),-9.9,nt,nt,nt,-4.7,nt
SMILES,PfG6PD inh,TbHK1 inh,G6PDH counter,Diaph inh CS,HKDC1 inhibitor,Diaphorase act
Cc1cc(C)cc(N=Cc2ccc([N+](=O)[O-])s2)c1,62.4*,-11.6,15.0,20.1,14.0,0.8
O=C1NC(Cc2ccccc2)C(=O)N1Cc1ccccc1 (stereo not given),0.3,nt,nt,nt,-4.8,nt
Nc1nc(=S)[nH]c2c1C1(CCCCC1)Cc1ccccc1-2,-3.5,-8.6,-8.2,53.2*,16.0,0.5
CC(C)N(CC#CCC1(O)c2ccccc2-c2ccccc21)CCO,20.5,2.9,16.6,59.8*,2.1,0.4
Cc1cc2nc3s/c(=C/c4ccc(-c5ccccc5C(=O)O)o4)c(=O)n3c2cc1C,31.6,nt,nt,nt,14.9,nt
Cc1ccc(NC(=S)Nc2ccc3nc(-c4ccccn4)c(-c4ccccn4)nc3c2)cc1C,96.7*,-5.4,60.0*,74.7*,14.7,0.3
COc1ccc(C(=O)N2CCN(Cc3cc(OC)c(O)c(OC)c3)CC2)cc1OC,-6.5,0.2,55.2*,28.8,-1.2,0.7
Cc1cc(C)c(NC(=O)Nc2ccc3c(c2)OCO3)c(C)c1,-15.9,nt,nt,nt,-1.8,nt
O=c1[nH]c(CN2CCCCC2)ccc1O,45.4,nt,nt,nt,nt,nt
Cc1ccc([N+](=O)[O-])cc1-c1[nH]c(-c2ccc(O)c(O)c2)nc1-c1ccccc1,8.1,-13.0,6.8,63.6*,7.4,0.4
Cc1oc2c(O)c(O)ccc2c(=O)c1-c1cnn(-c2ccccc2)c1,-12.2,3.3,14.9,70.0*,9.3,0.3
O=C(COc1ccccc1)c1cn(CC(=O)N2CCCC2)c2ccccc12,1.8,0.0,-0.8,94.5*,-3.3,0.1
CCOc1ccccc1N(CC)C(=O)c1nn(C)c2c1CSc1ccccc1-2,15.8,nt,nt,nt,-2.5,nt
C=CCNC(=S)Nc1cccc2[nH]ncc12,3.3,-9.8,11.6,13.3,3.7,0.9
Cn1c(SCC(=O)Nc2ccc3nc(SCC(=O)NC4CC4)sc3c2)nnc1-c1ccccc1,-7.2,-4.9,-48.0,8.3,-11.7,0.9
CCN(Cc1ccncc1)Cc1c(O)ccc2ccccc12,0.8,2.0,28.0,64.3*,21.0,0.4
COc1ccccc1N(C(=O)c1ccncc1)c1nc(-c2ccc([N+](=O)[O-])cc2)cs1,37.8,8.6,-1.3,12.8,-4.8,0.9
CC(NC(=O)CCC(=O)Nc1ccccc1O)c1ccccc1 (stereo not given),4.5,nt,nt,nt,-5.5,nt
O=[N+]([O-])c1ccc2c(c1)/C(=N\O)c1ccccc1-2,-16.0,-21.8,nt,nt,-1.3,nt
Cc1nn(CCCC(=O)NC(C)c2ccccc2)c(=O)c2nn(-c3ccccc3)c(C)c12 (stereo not given),-0.1,nt,nt,nt,-6.0,nt
O=[N+]([O-])c1ccc(SCCc2ccccn2)cc1,43.3,-31.6,nt,nt,0.2,nt
CCOc1cccc(C(=O)NC(=S)NCc2cccnc2)c1,-2.2,-5.4,6.5,16.6,-13.2,0.8
O=C(COC(=O)c1ccccc1[N+](=O)[O-])NCCCc1ccccc1,-7.3,nt,nt,nt,-2.6,nt
